For 12 compounds, Selectivity and Ki results are on record in ChEMBL document CHEMBL1138631, “Synthesis and amine transporter affinities of novel phenyltropane derivatives as potential positron emission tomography (PET) imaging agents” (Bioorg Med Chem Lett, 2004).

The target of test [1] is Monoamine transporters; serotonin & dopamine (Rattus norvegicus) (UniProt P31652+P23977). The test can be described thus: Ratio of Ki for dopamine and serotonin transporters. Type of test: protein assay. In a few lines:
(§1)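 Selectivity calculated as Ki at SERT or NET divided by Ki at DAT. Ki values came from radioligand competition assays with tritiated ligands selective for each transporter in rat forebrain tissue preparations. A ratio above 1.0 means preference for DAT.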

In test [2] the target is Sodium-dependent serotonin transporter (Rattus norvegicus, UniProt P31652). The test can be described thus: Displacement of [3H]cyanoimiprimine from serotonin transporter of rat cerebral cortical homogenate. The gist of the method: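 Rat cerebral cortical homogenates incubated with 0.71 nM [3H]cyanoimiprimine in a radioligand competition binding assay; affinity expressed as Ki in nM.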

For test [3], the target named is Sodium-dependent dopamine transporter (Rattus norvegicus, UniProt P23977). Kind of test: Displacement of [3H]CIT from dopamine transporter of rat striatal homogenate.
Test [4] concerns the target Sodium-dependent dopamine transporter (Homo sapiens, UniProt Q01959). The test can be described thus: Inhibition of [18F]PET binding to dopamine transporter of human brain.
Test [5] addresses Norepinephrine transporter (Rattus norvegicus, UniProt Q9WTR4). The test can be described thus: Displacement of [3H]-nisoxetine from norepinephrine transporter of rat cerebral corticex homogenate. In a few lines:
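Competition binding in rat cerebral cortical homogenates incubated with 0.35 nM [3H]nisoxetine; Ki reported in nM.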

Test [6] deals with Monoamine transporters; Norepininephrine & dopamine (Rattus norvegicus) (UniProt P23977+Q9WTR4). Kind of test: Ratio of Ki for dopamine and norepinephrine transporters. Type of test: protein assay. The gist of the method: as §1

Sequence of Sodium-dependent serotonin transporter (P31652 whole entry): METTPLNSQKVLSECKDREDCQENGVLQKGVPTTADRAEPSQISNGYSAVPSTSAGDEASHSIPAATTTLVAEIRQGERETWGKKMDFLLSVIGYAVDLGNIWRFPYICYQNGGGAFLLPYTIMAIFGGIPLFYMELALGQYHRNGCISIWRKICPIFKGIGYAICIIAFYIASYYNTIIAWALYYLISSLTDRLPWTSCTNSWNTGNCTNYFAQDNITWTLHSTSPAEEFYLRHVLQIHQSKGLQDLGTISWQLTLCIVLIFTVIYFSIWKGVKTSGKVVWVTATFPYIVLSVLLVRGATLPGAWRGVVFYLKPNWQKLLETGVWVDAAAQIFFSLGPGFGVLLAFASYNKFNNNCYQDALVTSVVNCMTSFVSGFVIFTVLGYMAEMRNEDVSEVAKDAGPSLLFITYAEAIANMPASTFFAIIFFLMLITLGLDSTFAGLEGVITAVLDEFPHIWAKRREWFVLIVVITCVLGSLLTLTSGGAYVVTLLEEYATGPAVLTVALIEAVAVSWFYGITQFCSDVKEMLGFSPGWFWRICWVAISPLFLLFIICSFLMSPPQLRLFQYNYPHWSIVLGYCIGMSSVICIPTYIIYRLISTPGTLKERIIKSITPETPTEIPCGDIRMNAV
Sequence of Sodium-dependent dopamine transporter (Rattus norvegicus, UniProt P23977) (P23977 whole entry): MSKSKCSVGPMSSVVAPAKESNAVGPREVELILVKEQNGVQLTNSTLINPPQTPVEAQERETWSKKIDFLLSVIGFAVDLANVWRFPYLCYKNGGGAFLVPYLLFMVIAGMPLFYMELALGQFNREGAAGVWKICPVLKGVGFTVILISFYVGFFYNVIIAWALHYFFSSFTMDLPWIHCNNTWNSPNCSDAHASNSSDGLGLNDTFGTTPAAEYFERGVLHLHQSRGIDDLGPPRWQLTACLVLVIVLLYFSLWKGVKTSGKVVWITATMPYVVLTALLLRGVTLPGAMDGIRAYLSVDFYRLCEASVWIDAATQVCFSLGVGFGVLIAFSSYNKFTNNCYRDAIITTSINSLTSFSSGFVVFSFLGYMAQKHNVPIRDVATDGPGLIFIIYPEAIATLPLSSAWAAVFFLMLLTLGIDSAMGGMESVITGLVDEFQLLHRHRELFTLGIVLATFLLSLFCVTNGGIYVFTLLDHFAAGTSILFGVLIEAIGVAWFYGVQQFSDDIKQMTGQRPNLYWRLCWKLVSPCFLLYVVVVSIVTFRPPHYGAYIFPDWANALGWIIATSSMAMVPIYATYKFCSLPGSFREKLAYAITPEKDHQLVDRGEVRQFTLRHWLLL
Sequence of Monoamine transporters; serotonin & dopamine (Rattus norvegicus) (P23977 whole entry, looked up): as the sequence (P23977 whole entry) above
Sequence of Monoamine transporters; serotonin & dopamine (Rattus norvegicus) (P31652 whole entry, looked up): as the sequence (P31652 whole entry) above
Sequence of Sodium-dependent dopamine transporter (Homo sapiens, UniProt Q01959) (Q01959 whole entry): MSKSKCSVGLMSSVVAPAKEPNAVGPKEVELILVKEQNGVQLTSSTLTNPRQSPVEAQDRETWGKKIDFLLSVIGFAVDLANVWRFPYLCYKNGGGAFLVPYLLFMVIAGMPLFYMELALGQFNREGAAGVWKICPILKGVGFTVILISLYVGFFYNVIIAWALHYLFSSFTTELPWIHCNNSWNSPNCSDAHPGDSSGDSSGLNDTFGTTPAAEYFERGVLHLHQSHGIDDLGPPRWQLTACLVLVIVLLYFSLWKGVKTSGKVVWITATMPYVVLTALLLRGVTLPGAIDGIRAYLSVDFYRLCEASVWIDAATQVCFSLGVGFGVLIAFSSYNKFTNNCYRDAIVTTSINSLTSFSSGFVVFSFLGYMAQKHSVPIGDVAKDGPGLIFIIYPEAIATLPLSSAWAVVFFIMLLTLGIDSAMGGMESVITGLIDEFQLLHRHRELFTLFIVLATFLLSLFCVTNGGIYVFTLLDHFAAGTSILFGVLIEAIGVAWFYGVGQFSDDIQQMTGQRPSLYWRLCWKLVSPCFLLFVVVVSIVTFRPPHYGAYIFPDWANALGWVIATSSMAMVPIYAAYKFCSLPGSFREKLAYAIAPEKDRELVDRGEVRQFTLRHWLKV
Sequence of Norepinephrine transporter (Q9WTR4 whole entry): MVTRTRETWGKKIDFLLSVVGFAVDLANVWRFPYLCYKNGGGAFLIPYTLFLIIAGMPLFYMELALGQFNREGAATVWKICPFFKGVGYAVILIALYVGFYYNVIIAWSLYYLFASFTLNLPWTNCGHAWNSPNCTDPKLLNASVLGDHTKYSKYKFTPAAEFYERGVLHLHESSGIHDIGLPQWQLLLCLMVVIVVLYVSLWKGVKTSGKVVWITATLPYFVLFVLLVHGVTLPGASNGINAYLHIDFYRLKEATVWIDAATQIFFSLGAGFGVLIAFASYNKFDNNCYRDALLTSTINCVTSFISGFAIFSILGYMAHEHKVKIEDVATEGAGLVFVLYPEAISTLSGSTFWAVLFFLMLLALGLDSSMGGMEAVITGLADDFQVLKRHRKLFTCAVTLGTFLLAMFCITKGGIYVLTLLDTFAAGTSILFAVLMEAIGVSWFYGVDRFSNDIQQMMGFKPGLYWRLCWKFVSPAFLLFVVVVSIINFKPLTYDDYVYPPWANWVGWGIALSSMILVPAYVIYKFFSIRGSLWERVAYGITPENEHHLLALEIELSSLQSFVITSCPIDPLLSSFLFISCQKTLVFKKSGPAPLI

For `CN1C2CCC1C(C(=O)NCCF)C(c1ccc(Br)cc1)C2` (stereo not given), the Selectivity in test [1] came to 1.51. Besides, the values for the Ki in test [2] and in test [3] were 38.7 nM and 25.7 nM, respectively.
Turning to `CN1C2CCC1C(C(=O)OCCF)C(c1ccc(Br)cc1)C2` (stereo not given), the Selectivity stood at 2.19 in test [1] and 120 in test [6]. In addition, the Ki is 5 nM in test [4], 280 nM in test [5], 5.1 nM in test [2] and 2.33 nM in test [3].
For `CN1C2CCC1C(C(=O)OCCCF)C(c1ccc(Br)cc1)C2` (stereo not given), the results for the Selectivity in test [1] and in test [6] were 1.5 and 128, respectively. In addition, the inhibition constant Ki amounted to 5 nM in test [4], 244 nM in test [5], 2.86 nM in test [2] and 1.91 nM in test [3].
With `O=C(OCCF)C1C2CCC(CC1c1ccc(Br)cc1)N2` (stereo not given), the figures for the Selectivity in test [1] and in test [6] were 0.42 and 26.7, respectively. The Ki came to 5 nM in test [4], 15.2 nM in test [5], 0.24 nM in test [2] and 0.57 nM in test [3].
As to `O=C(OCCF)C1C2CCC(CC1c1ccc(I)cc1)N2` (stereo not given), the Selectivity in test [1] worked out at 0.21. In addition, the Ki was 5 nM in test [4], 0.18 nM in test [2] and 0.85 nM in test [3].
As to `CN1C2CCC1C(C(=O)OCCF)C(c1ccc(I)cc1)C2` (stereo not given), the Selectivity is 4.3 in test [1] and 125 in test [6]. Besides, the Ki turned out to be 116 nM in test [5] and 4.02 nM in test [2].
With `COC(=O)C1C2CCC(CC1c1ccc(Br)cc1)N2` (stereo not given), the Ki in test [5] was 1.02 nM; in test [2] it was 0.95 nM; in test [3] it was 0.52 nM.
In the case of `COC(=O)C1C(c2ccc(Br)cc2)CC2CCC1N2CCCF` (stereo not given), the Selectivity in test [1] turned out to be 10.9; in test [6], 58.9.
As for `CN1C2CCC1C(C(=O)NCCF)C(c1ccc(I)cc1)C2` (stereo not given), the Selectivity is 0.69 in test [1] and over 225 in test [6]. Besides, the Ki in test [5] is over 10000 nM; in test [2], 30.8 nM; in test [3], 44.5 nM.
Regarding `O=C(OCCF)C1C(c2ccc(Br)cc2)CC2CCC1N2CCCF` (stereo not given), the results for the Selectivity in test [1] and in test [6] were 1.72 and 0.19, respectively. Besides, the Ki in test [5] was determined as 2.03 nM; in test [2] it was 18.3 nM; in test [3], 10.6 nM.
`COC(=O)C1C(c2ccc(Br)cc2)CC2CCC1N2C` (stereo not given): the Selectivity in test [1] stood at 0.06; in test [6], 0.02. Moreover, the Ki in test [5] was 15.3 nM; in test [2], 4.95 nM; in test [3], 0.3 nM.
In the case of `O=C(OCCCF)C1C2CCC(CC1c1ccc(Br)cc1)N2` (stereo not given), the Selectivity was found to be 0.42 in test [1] and 12.3 in test [6]. For the same compound, the Ki came out at 5 nM in test [4], 8.85 nM in test [5], 0.3 nM in test [2] and 0.72 nM in test [3].
